This is an account of results in ChEMBL document CHEMBL1127320, “Dual-action cephalosporins incorporating a 3'-tertiary-amine-linked quinolone” (J Med Chem, 1994).

A word on the MIC: it is the smallest concentration in the dilution series that meets the test's criterion for growth inhibition. The ED50 is the dose at which the effect has come halfway, by size or by number of responders. One may read the half-life as the time needed for the level to fall by half in the phase considered.

Data set [1] has as its system Escherichia coli. Briefly: In vitro minimum inhibitory concentration was measured against Escherichia coli 257 strain. It counts as functional. The method in brief:
(§1)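 Streptococci were tested on brain heart infusion agar plus 20 units/mL catalase, Proteus on Mueller-Hinton with 3% agar, and others on Mueller-Hinton agar. Inocula were 100-fold-diluted overnight cultures, about 3 × 10^4 CFU/spot, read after overnight incubation at 36 °C.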

Data set [2] concerns Enterobacter cloacae. Briefly: tested for its efficacy against systemic murine infection caused by Enterobacter cloacae 5699. It counts as functional. The method, boiled down:
(§2)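 CD1 Swiss albino mice (18-20 g) were infected intraperitoneally with 0.5 mL of diluted culture. Within 5 min they received 1.0 mL test solution subcutaneously at the dorsal neck, in dilutions spanning 250–0.05 mg/kg. P. aeruginosa groups received a second dose at 3 h. Groups were six mice. ED50 was calculated by Reed–Muench interpolation of cumulative survival.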

For data set [3], the system named is Enterobacter cloacae. Kind of data set: In vitro minimum inhibitory concentration was measured against Enterobacter cloacae p99 (beta lactamase producer) strain. It counts as functional.
Data set [4] deals with T1, Penicillin-binding protein 1B (Escherichia coli K-12) (UniProt P02919).
T1 sequence (whole entry): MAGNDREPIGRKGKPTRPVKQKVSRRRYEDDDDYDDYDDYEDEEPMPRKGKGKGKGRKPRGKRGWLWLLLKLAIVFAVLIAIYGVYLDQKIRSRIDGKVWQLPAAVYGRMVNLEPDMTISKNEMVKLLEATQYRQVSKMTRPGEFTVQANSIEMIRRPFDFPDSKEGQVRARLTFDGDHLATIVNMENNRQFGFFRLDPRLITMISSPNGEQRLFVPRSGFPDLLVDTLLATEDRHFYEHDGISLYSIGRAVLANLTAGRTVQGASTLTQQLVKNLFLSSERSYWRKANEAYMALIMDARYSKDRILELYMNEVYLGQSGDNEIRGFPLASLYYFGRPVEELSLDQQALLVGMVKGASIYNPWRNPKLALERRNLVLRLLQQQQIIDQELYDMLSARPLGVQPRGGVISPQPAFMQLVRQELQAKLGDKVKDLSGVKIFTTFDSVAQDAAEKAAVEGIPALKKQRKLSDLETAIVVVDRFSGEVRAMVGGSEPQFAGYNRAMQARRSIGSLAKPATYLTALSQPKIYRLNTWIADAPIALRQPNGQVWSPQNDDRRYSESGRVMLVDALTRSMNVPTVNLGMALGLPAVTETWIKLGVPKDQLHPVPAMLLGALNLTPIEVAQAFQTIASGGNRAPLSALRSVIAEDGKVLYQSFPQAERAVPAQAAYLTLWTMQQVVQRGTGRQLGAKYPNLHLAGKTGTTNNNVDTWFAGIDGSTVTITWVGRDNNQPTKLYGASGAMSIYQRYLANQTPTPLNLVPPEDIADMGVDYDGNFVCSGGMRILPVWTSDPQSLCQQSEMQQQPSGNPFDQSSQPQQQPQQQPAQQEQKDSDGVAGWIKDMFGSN
Briefly: Affinity for penicillin binding protein 1b of Escherichia coli UB1005 (DC0) was evaluated. Details: unit not given here. The method in brief: (§3)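 Solubilised membranes from sonicated E. coli UB1005 served as the binding-protein source. Binding was read as inhibition of [14C]penicillin G binding.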

Data set [5] has as its target T2, Peptidoglycan D,D-transpeptidase MrdA (Escherichia coli K-12) (UniProt P0AD65).
T2 sequence (whole entry): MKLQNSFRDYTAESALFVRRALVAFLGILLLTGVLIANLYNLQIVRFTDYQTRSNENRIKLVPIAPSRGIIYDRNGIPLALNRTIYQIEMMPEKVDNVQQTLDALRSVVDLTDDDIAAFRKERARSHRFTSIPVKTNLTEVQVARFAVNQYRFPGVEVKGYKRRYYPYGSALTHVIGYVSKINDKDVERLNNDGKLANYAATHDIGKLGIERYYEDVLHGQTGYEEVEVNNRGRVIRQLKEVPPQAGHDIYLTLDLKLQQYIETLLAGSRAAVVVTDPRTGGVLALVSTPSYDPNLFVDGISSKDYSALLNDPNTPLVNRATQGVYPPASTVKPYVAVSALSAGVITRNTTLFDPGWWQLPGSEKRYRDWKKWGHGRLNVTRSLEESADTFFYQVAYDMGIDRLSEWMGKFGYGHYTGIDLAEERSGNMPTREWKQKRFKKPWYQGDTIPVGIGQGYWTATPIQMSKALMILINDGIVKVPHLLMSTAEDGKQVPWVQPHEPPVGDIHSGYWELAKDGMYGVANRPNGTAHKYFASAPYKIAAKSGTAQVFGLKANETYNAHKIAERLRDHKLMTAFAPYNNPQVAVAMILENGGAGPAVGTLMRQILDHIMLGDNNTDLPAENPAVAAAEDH
Briefly: Affinity for penicillin binding protein 2 of Escherichia coli UB1005 (DC0) was evaluated. Also on record: unit not given here. The method in brief:
as §3

The test system of data set [6] is Proteus mirabilis. Briefly: In vitro minimum inhibitory concentration was measured against Proteus mirabilis 90 strain.; (</=). In kind it is functional. The method, boiled down:
(§4)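 MICs were determined by agar dilution with 2-fold dilutions giving final 128–0.0156 µg/mL, extended to 0.000977 µg/mL where needed. Streptococci were tested on brain heart infusion agar plus 20 units/mL catalase, Proteus on Mueller-Hinton with 3% agar, and others on Mueller-Hinton agar. Inocula were 100-fold-diluted overnight cultures, about 3 × 10^4 CFU/spot, read after overnight incubation at 36 °C.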

Data set [7] has as its system Proteus vulgaris. Kind of data set: In vitro minimum inhibitory concentration was measured against Proteus vulgaris 1028BC (beta lactamase producer) strain. In kind it is functional. The method, boiled down:
as §1

Data set [8] has as its system Pseudomonas aeruginosa. Kind of data set: Bacterial challenge for systemic murine infection against Pseudomonas aeruginosa 8780. It counts as functional. The method in brief: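 Mouse protection test in CD1 Swiss albino mice (18-20 g) infected intraperitoneally with 0.5 mL of diluted bacterial suspension. Subcutaneous doses (250 to 0.05 mg/kg) were given immediately after infection and again 3 h later. Six mice per group were used. ED50 was obtained by the Reed-Muench method.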

The test system of data set [9] is Staphylococcus aureus. Briefly: tested for its efficacy against systemic murine infection caused by Staphylococcus aureus smith. It counts as functional. The method, boiled down: as §2
Data set [10] relates to Streptococcus pneumoniae. Kind of data set: tested for its efficacy against systemic murine infection caused by Streptococcus pneumoniae 6301. It counts as functional. The method in brief: as §2
The test system of data set [11] is Serratia marcescens. Briefly: tested for its efficacy against systemic murine infection caused by Serratia marcescens SM. It counts as functional. The method, boiled down:
as §2

The test system of data set [12] is Streptococcus pneumoniae. Briefly: In vitro minimum inhibitory concentration was measured against Streptococcus pneumoniae 6301 strain.; (</=). It counts as functional. The method, boiled down:
as §4

Data set [13] deals with Streptococcus pyogenes. Briefly: In vitro minimum inhibitory concentration was measured against Streptococcus pyogenes 4 strain.; (</=). It counts as functional. The method in brief: as §4
For data set [14], the system named is Pseudomonas aeruginosa. Kind of data set: tested for its efficacy against systemic murine infection caused by Pseudomonas aeruginosa 8780.
A short description of data set [15]: Half life was measured as degradation by HPLC analysis. It counts as ADME.
For data set [16], the system named is Pseudomonas aeruginosa. Briefly: Tested for its efficacy against systemic murine infection caused by Pseudomonas aeruginosa 8780. It counts as functional. The method in brief:
as §2

Data set [17] relates to Serratia marcescens. Kind of data set: Tested for its efficacy against systemic murine infection caused by Serratia marcescens SM. It counts as functional. The method in brief: as §2
The test system of data set [18] is Staphylococcus aureus. Briefly: Tested for its efficacy against systemic murine infection caused by Staphylococcus aureus smith. In kind it is functional. The method in brief:
as §2

Data set [19] concerns Streptococcus pyogenes. Briefly: In vitro minimum inhibitory concentration was measured against Streptococcus pyogenes 4 strain. It counts as functional. The method, boiled down: as §1
For data set [20], the system named is Enterobacter cloacae. Briefly: Tested for its efficacy against systemic murine infection caused by Enterobacter cloacae 5699. It counts as functional.
Data set [21] relates to Penicillin-binding protein 3 (Escherichia coli). Kind of data set: Affinity for penicillin binding protein 3 of Escherichia coli UB1005 (DC0) was evaluated. Details: unit not given here.

In brackets after ≈: the same amount, converted by molar mass. Some results are limits rather than exact numbers.

Turning to `CO/N=C(\C(=O)N[C@@H]1C(=O)N2C(C(=O)O)=C(COC(C)=O)CS[C@H]12)c1csc(N)n1` [CEFOTAXIME], the MIC is 0.031 µg/mL (≈ 0.0681 µM) in [1]; 64 µg/mL (≈ 141 µM) in data set [3]; below 0.016 µg/mL in data set [6]; above 128 µg/mL in [7]; below 0.016 µg/mL in [12]; at most 0.016 µg/mL in data set [13]. Moreover, the ED50 in data set [2] is 50 mg/kg; in data set [9] it was 6 mg/kg; in [10], 69 mg/kg; in data set [11], below 25 mg/kg; in data set [14], above 250 mg/kg. The Binding affinity in data set [4] was 0.5; in data set [5], 100. For the same molecule, the LD50 in [8] is above 250.
Take `CO/N=C(\C(=O)N[C@@H]1C(=O)N2C(C(=O)O)=C(CN3CCN(c4cc5c(cc4F)c(=O)c(C(=O)O)cn5C4CC4)CC3)CS[C@H]12)c1csc(N)n1`: the half-life in data set [15] was 144 h. In addition, the MIC in data set [1] amounted to 0.125 µg/mL (≈ 0.172 µM); in data set [3] it was 0.125 µg/mL (≈ 0.172 µM); in data set [7], 0.25 µg/mL (≈ 0.344 µM); in data set [19], 0.063 µg/mL (≈ 0.0867 µM). Moreover, the figures for the Binding affinity in [4], in [5] and in data set [21] were above 100, 100 and 0.5, respectively. The ED50 in data set [16] was 38 mg/kg; in data set [17] it was 25 mg/kg; in data set [18], above 100 mg/kg; in [20], 14 mg/kg. The LD50 in data set [8] was above 10000.
